We go through 23 compounds from ChEMBL document CHEMBL1629474, “Massive screening yields novel and selective Trypanosoma cruzi triosephosphate isomerase dimer-interface-irreversible inhibitors with anti-trypanosomal activity” (Eur J Med Chem, 2010).

Calls of active or inactive are those of the source. How the calls were made is not given here.

A short description of test [1]: Selectivity for Trypanosoma cruzi triosephosphate isomerase over human triosephosphate isomerase.
For test [2], the system named is Trypanosoma cruzi. Kind of test: Antiparasitic activity against Trypanosoma cruzi T2 epimastigotes assessed as growth inhibition at 25 uM after 5 days. It is filed as functional. Summed up:
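Late-log epimastigotes were grown axenically at 28 °C in BHI-tryptose with 5% fetal calf serum and seeded at 2×10^6/mL in medium containing compound (DMSO stock; final DMSO ≤1%, 1% DMSO control). Growth was read as A590 at day 0 and day 5. Inhibition = {1 − [(Ap − A0p)/(Ac − A0c)]} × 100. Means of two experiments.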

Test [3] deals with Triosephosphate isomerase, glycosomal (Trypanosoma cruzi) (UniProt P52270). Kind of test: Inhibition of Trypanosoma cruzi triosephosphate isomerase at 400 uM after 2 hrs. Summed up:
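Recombinant E. coli-expressed enzyme, dialyzed into 100 mM triethanolamine/10 mM EDTA pH 7.4, was incubated with compound (DMSO stock) in 100 mM triethanolamine, 10 mM EDTA, pH 7.4, 10% DMSO at 36 °C for 2 h. An aliquot was then assayed for activity (glyceraldehyde 3-phosphate to dihydroxyacetone phosphate, α-glycerol phosphate dehydrogenase-coupled) with 5 ng enzyme. Irreversible inhibition was scored as loss of activity; means of two experiments.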

Triosephosphate isomerase, glycosomal (Trypanosoma cruzi), sequence (P52270 whole entry): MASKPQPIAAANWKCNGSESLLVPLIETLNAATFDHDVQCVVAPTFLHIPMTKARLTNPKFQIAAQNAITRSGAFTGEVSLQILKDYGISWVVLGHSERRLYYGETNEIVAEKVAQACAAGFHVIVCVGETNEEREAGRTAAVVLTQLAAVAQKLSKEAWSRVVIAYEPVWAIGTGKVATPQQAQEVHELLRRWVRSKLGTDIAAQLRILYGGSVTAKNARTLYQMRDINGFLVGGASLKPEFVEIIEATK

Consider `O=[N+]([O-])c1ccc(/C=N/NC(=S)Nc2ccccc2)o1`, for which the Ratio in test [1] is above 4. Further, in test [2], the result was Active. In test [3], this compound gave an inhibition of 17%.

For `CCCCCCNS(=O)(=O)NCCCCCC`, the Ratio in test [1] is above 4. For the same compound, in test [2], the outcome was Active. For the same compound, the inhibition in test [3] came out at 0%.

As to `[O-][n+]1onc2ccc(/C=N/O)cc21`, the Ratio in test [1] is above 4. Further, in test [2], the outcome was Active. The inhibition in test [3] came to 27%.

For `O=S(=O)(/C=C\c1ccc2no[n+]([O-])c2c1)c1ccccc1`, the Ratio in test [1] is above 4. Besides, the outcome in test [2] was Active. The inhibition in test [3] was 51%.

With `Cc1ccc(S(=O)(=O)NCc2ccco2)cc1`, the Ratio in test [1] was above 4. Also, the outcome in test [2] was Active. The inhibition in test [3] came out at 8%.

Turning to `Cc1n(O)c2ccc(Br)cc2[n+]1[O-]`, the Ratio in test [1] is above 4. For the same compound, the outcome in test [2] was Active. In test [3], the inhibition was determined as 4%.

In the case of `COC(=O)N/N=C/c1c(C)no[n+]1[O-]`, in test [1], the Ratio is above 4. Besides, the outcome in test [2] was Active. For the same compound, the inhibition in test [3] was 2%.

On to `[O-][n+]1onc2ccc(C=Cc3ccccc3F)cc21`, for which the Ratio in test [1] is above 4. In addition, the outcome in test [2] was Active. Further, the inhibition in test [3] was 9%.

Turning to `Cc1nnsc1CO`, the Ratio in test [1] is above 4. In addition, the result in test [2] was Active. Also, in test [3], the inhibition came out at 29%.

Turning to `CC(=O)CN1C(=O)c2ccccc2C1=O`, the Ratio in test [1] is above 4. In test [2], the result was Active. The inhibition in test [3] was found to be 30%.

With `O=Cc1cccc(OCCCN2C(=O)c3ccccc3C2=O)c1`, the Ratio in test [1] was above 4. Moreover, the outcome in test [2] was Active. In addition, in test [3], the inhibition was 0%.

Take `Cc1c(C)[n+]([O-])c2cc(C=O)ccc2[n+]1[O-]`: the Ratio in test [1] was above 4. Also, in test [2], the result was Active. Further, the inhibition in test [3] was found to be 11%.

Take `Cc1nnc[n+]([O-])c1/C=C/c1ccc([N+](=O)[O-])s1`: the Ratio in test [1] was above 4. Further, in test [2], the outcome was Active. In test [3], the inhibition came out at 28%.

Take `O=[N+]([O-])c1ccc(N2CCOCC2)c([N+](=O)[O-])c1`: the Ratio in test [1] was above 4. Besides, in test [2], the result was Active. Further, the inhibition in test [3] was 19%.

As to `[O-][n+]1onc(-c2ccccc2)c1CCl`, the Ratio in test [1] is above 4. Besides, in test [2], the result was Active. In test [3], this compound returned an inhibition of 65%.

In the case of `CNC(=S)N/N=C/c1ccc([N+](=O)[O-])o1`, in test [1], the Ratio is above 4. Also, in test [2], the result was Active. This compound also came in with an inhibition in test [3] of 22%.

In the case of `CC1(C)[N+]([O-])=c2ccc(C3OCCO3)cc2=[N+]1[O-]`, the Ratio in test [1] was above 4. The outcome in test [2] was Active. The inhibition in test [3] was 36%.

For `Cc1nnc[n+]([O-])c1/C=C/c1ccc2c(c1)OCO2`, in test [1], the Ratio is above 4. Further, in test [2], the outcome was Active. This compound also registered an inhibition in test [3] of 40%.

As to `[O-][n+]1onc2ccc(/C=C\c3ccccc3)cc21`, in test [1], the Ratio is above 4. For the same compound, the outcome in test [2] was Active. The compound further came in with an inhibition in test [3] of 0%.

Consider `O=C(Oc1ccccc1)N1CCN(C/C=C/c2ccccc2)CC1`, for which the Ratio in test [1] is above 4. Also, the result in test [2] was Active. In test [3], the inhibition came to 21%.

For the compound `Cc1nnc[n+]([O-])c1/C=C/c1ccc(Cl)cc1`, in test [1], the Ratio was above 4. Also, in test [2], the outcome was Active. The same compound registered an inhibition in test [3] of 15%.

As for `[O-][n+]1onc2ccc(C=Cc3ccc(Br)cc3)cc21`, the Ratio in test [1] was above 4. Besides, in test [2], the result was Active. The inhibition in test [3] was determined as 22%.

Consider `COc1ccc(C(=O)/C=C/c2ccc3no[n+]([O-])c3c2)cc1`, for which the Ratio in test [1] is above 4. Further, in test [2], the result was Active. For the same compound, in test [3], the inhibition is 45%.
